Values after ≈ are worked out from the molar mass of the structure shown. Active and inactive are the calls of the source. No cut-off for these calls is given here.
What was measured:
[1] = test system: Trichoderma hamatum; assay: Antifungal activity against Trichoderma hamatum assessed as radial growth at 5% after 24 hrs by poison food technique of Flack relative to control; assay type: functional
How it was run: (§1)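 Acetone stock added to molten sterilized PDA to final 0.5–7%, plated in 90 mm dishes with compound-free plates as control. Each plate was inoculated with a 9 mm disc from a 4-day-old culture, incubated at 25 ± 1 °C, and colony diameter measured at 24 h intervals. % inhibition = (control − treatment)/control × 100; three replicates averaged.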

[2] = test system: Aspergillus niger; assay: Antifungal activity against Aspergillus niger assessed as radial growth at 0.5% after 72 hrs by poison food technique of Flack relative to control; assay type: functional
[3] = test system: Aspergillus niger; assay: Antifungal activity against Aspergillus niger assessed as radial growth at 1% after 48 hrs by poison food technique of Flack relative to control; assay type: functional
[4] = test system: Trichoderma hamatum; assay: Antifungal activity against Trichoderma hamatum assessed as radial growth at 7% after 48 hrs by poison food technique of Flack relative to control; assay type: functional; how it was run: as §1
[5] = test system: Trichoderma koningii; assay: Antifungal activity against Trichoderma koningii assessed as radial growth at 3% after 72 hrs by poison food technique of Flack relative to control; assay type: functional; how it was run: as §1
[6] = test system: Trichoderma koningii; assay: Antifungal activity against Trichoderma koningii assessed as radial growth at 0.5% after 72 hrs by poison food technique of Flack relative to control; assay type: functional; how it was run: as §1
[7] = test system: Trichoderma koningii; assay: Antifungal activity against Trichoderma koningii assessed as radial growth at 0.5% after 24 hrs by poison food technique of Flack relative to control; assay type: functional; how it was run: as §1
[8] = test system: Trichoderma koningii; assay: Antifungal activity against Trichoderma koningii assessed as radial growth at 5% after 24 hrs by poison food technique of Flack relative to control; assay type: functional; how it was run: as §1
[9] = test system: Trichoderma hamatum; assay: Antifungal activity against Trichoderma hamatum assessed as radial growth at 3% after 48 hrs by poison food technique of Flack relative to control; assay type: functional
[10] = test system: Aspergillus niger; assay: Antifungal activity against Aspergillus niger assessed as radial growth at 5% after 24 hrs by poison food technique of Flack relative to control; assay type: functional
[11] = test system: Trichoderma koningii; assay: Antifungal activity against Trichoderma koningii assessed as radial growth at 1% after 72 hrs by poison food technique of Flack relative to control; assay type: functional; how it was run: as §1
[12] = test system: Trichoderma hamatum; assay: Antifungal activity against Trichoderma hamatum assessed as radial growth at 3% after 72 hrs by poison food technique of Flack relative to control; assay type: functional
[13] = test system: Trichoderma hamatum; assay: Antifungal activity against Trichoderma hamatum assessed as radial growth at 0.5% after 24 hrs by poison food technique of Flack relative to control; assay type: functional
[14] = test system: Trichoderma koningii; assay: Antifungal activity against Trichoderma koningii assessed as radial growth at 3% after 24 hrs by poison food technique of Flack relative to control; assay type: functional; how it was run: as §1
[15] = test system: Aspergillus niger; assay: Antifungal activity against Aspergillus niger assessed as radial growth at 1% after 72 hrs by poison food technique of Flack relative to control; assay type: functional
[16] = test system: Aspergillus niger; assay: Antifungal activity against Aspergillus niger assessed as radial growth at 3% after 72 hrs by poison food technique of Flack relative to control; assay type: functional
[17] = test system: Trichoderma koningii; assay: Antifungal activity against Trichoderma koningii assessed as radial growth at 7% after 48 hrs by poison food technique of Flack relative to control; assay type: functional; how it was run: as §1
[18] = test system: Aspergillus niger; assay: Antifungal activity against Aspergillus niger assessed as radial growth at 7% after 24 hrs by poison food technique of Flack relative to control; assay type: functional
[19] = test system: Trichoderma hamatum; assay: Antifungal activity against Trichoderma hamatum assessed as radial growth at 7% after 24 hrs by poison food technique of Flack relative to control; assay type: functional; how it was run: as §1
[20] = test system: Trichoderma hamatum; assay: Antifungal activity against Trichoderma hamatum assessed as radial growth at 7% after 24 hrs by poison food technique of Flack; assay type: functional, organism-based
How it was run: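 Poisoned-food method: acetone stock mixed into molten sterilized potato dextrose agar to final 0.5, 1, 3, 5 or 7%, poured into 90 mm plates. Plates were inoculated with a 9 mm mycelial disc from a 4-day-old pure culture and incubated at 25 ± 1 °C. Colony diameter (mm) was read every 24 h; mean of three replicates.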

[21] = test system: Aspergillus niger; assay: Antifungal activity against Aspergillus niger assessed as radial growth at 1% after 24 hrs by poison food technique of Flack relative to control; assay type: functional
[22] = test system: Trichoderma koningii; assay: Antifungal activity against Trichoderma koningii assessed as radial growth at 7% after 24 hrs by poison food technique of Flack relative to control; assay type: functional; how it was run: as §1
[23] = test system: Trichoderma hamatum; assay: Antifungal activity against Trichoderma hamatum assessed as radial growth at 1% after 24 hrs by poison food technique of Flack relative to control; assay type: functional
[24] = test system: Trichoderma hamatum; assay: Antifungal activity against Trichoderma hamatum; assay type: functional
[25] = test system: Aspergillus niger; assay: Antifungal activity against Aspergillus niger assessed as radial growth at 7% after 48 hrs by poison food technique of Flack relative to control; assay type: functional
[26] = test system: Trichoderma hamatum; assay: Antifungal activity against Trichoderma hamatum assessed as radial growth at 3% after 24 hrs by poison food technique of Flack relative to control; assay type: functional
[27] = test system: Trichoderma hamatum; assay: Antifungal activity against Trichoderma hamatum assessed as radial growth at 5% after 72 hrs by poison food technique of Flack relative to control; assay type: functional; how it was run: as §1
[28] = test system: Aspergillus niger; assay: Antifungal activity against Aspergillus niger assessed as radial growth at 3% after 48 hrs by poison food technique of Flack relative to control; assay type: functional
[29] = test system: Aspergillus niger; assay: Antifungal activity against Aspergillus niger assessed as radial growth at 3% after 24 hrs by poison food technique of Flack relative to control; assay type: functional
[30] = test system: Aspergillus niger; assay: Antifungal activity against Aspergillus niger; assay type: functional
[31] = test system: Trichoderma koningii; assay: Antifungal activity against Trichoderma koningii assessed as radial growth at 7% after 72 hrs by poison food technique of Flack relative to control; assay type: functional; how it was run: as §1
[32] = test system: Trichoderma koningii; assay: Antifungal activity against Trichoderma koningii assessed as radial growth at 1% after 24 hrs by poison food technique of Flack relative to control; assay type: functional; how it was run: as §1
[33] = test system: Trichoderma koningii; assay: Antifungal activity against Trichoderma koningii assessed as radial growth at 1% after 48 hrs by poison food technique of Flack relative to control; assay type: functional; how it was run: as §1
[34] = test system: Aspergillus niger; assay: Antifungal activity against Aspergillus niger assessed as radial growth at 7% after 72 hrs by poison food technique of Flack relative to control; assay type: functional
[35] = test system: Trichoderma koningii; assay: Antifungal activity against Trichoderma koningii assessed as radial growth at 5% after 72 hrs by poison food technique of Flack relative to control; assay type: functional; how it was run: as §1
[36] = test system: Trichoderma hamatum; assay: Antifungal activity against Trichoderma hamatum assessed as radial growth at 0.5% after 48 hrs by poison food technique of Flack relative to control; assay type: functional
[37] = test system: Trichoderma hamatum; assay: Antifungal activity against Trichoderma hamatum assessed as radial growth at 1% after 72 hrs by poison food technique of Flack relative to control; assay type: functional
[38] = test system: Aspergillus niger; assay: Antifungal activity against Aspergillus niger assessed as radial growth at 5% after 72 hrs by poison food technique of Flack relative to control; assay type: functional
[39] = test system: Trichoderma koningii; assay: Antifungal activity against Trichoderma koningii; assay type: functional
[40] = test system: Aspergillus niger; assay: Antifungal activity against Aspergillus niger assessed as radial growth at 5% after 48 hrs by poison food technique of Flack relative to control; assay type: functional
[41] = test system: Trichoderma koningii; assay: Antifungal activity against Trichoderma koningii assessed as radial growth at 0.5% after 48 hrs by poison food technique of Flack relative to control; assay type: functional; how it was run: as §1
[42] = test system: Trichoderma koningii; assay: Antifungal activity against Trichoderma koningii assessed as radial growth at 3% after 48 hrs by poison food technique of Flack relative to control; assay type: functional; how it was run: as §1
[43] = test system: Trichoderma hamatum; assay: Antifungal activity against Trichoderma hamatum assessed as radial growth at 1% after 48 hrs by poison food technique of Flack relative to control; assay type: functional
[44] = test system: Trichoderma hamatum; assay: Antifungal activity against Trichoderma hamatum assessed as radial growth at 5% after 48 hrs by poison food technique of Flack relative to control; assay type: functional; how it was run: as §1
[45] = test system: Trichoderma hamatum; assay: Antifungal activity against Trichoderma hamatum assessed as radial growth at 0.5% after 72 hrs by poison food technique of Flack relative to control; assay type: functional

SMILES: CCOC(=O)C1=C(C)NC(=O)NC1c1ccccc1 (stereo not given)
- inhibition (INH) [1]: 100%
- inhibition (INH) [2]: 0%
- inhibition (INH) [3]: 0%
- inhibition (INH) [4]: 100%
- inhibition (INH) [5]: 70.18%
- inhibition (INH) [6]: 1.59%
- inhibition (INH) [7]: 5.66%
- inhibition (INH) [8]: 100%
- inhibition (INH) [9]: 72.02%
- inhibition (INH) [10]: 84.72%
- inhibition (INH) [11]: 10.86%
- inhibition (INH) [12]: 63.38%
- inhibition (INH) [13]: 11.32%
- inhibition (INH) [14]: 100%
- inhibition (INH) [15]: 0%
- inhibition (INH) [16]: 54.34%
- inhibition (INH) [17]: 100%
- inhibition (INH) [18]: 100%
- inhibition (INH) [19]: 100%
- Activity [20]: Active
- inhibition (INH) [21]: 30.55%
- inhibition (INH) [22]: 100%
- inhibition (INH) [23]: 24.96%
- MIC [24]: 0.025 µg/mL (≈ 0.096 µM)
- inhibition (INH) [25]: 79.36%
- inhibition (INH) [26]: 82.12%
- inhibition (INH) [27]: 93.2%
- inhibition (INH) [28]: 52.83%
- inhibition (INH) [29]: 69.44%
- MIC [30]: 0.025 µg/mL (≈ 0.096 µM)
- inhibition (INH) [31]: 95.52%
- inhibition (INH) [32]: 12.09%
- inhibition (INH) [33]: 20.63%
- inhibition (INH) [34]: 76.7%
- inhibition (INH) [35]: 91.53%
- inhibition (INH) [36]: 32.99%
- inhibition (INH) [37]: 12.34%
- inhibition (INH) [38]: 73.29%
- MIC [39]: 0.025 µg/mL (≈ 0.096 µM)
- inhibition (INH) [40]: 81.17%
- inhibition (INH) [41]: 18.25%
- inhibition (INH) [42]: 62.31%
- inhibition (INH) [43]: 21.94%
- inhibition (INH) [44]: 96.89%
- inhibition (INH) [45]: 2.46%

SMILES: CCOC(=O)C1=C(C)NC(=S)NC1c1ccccc1O (stereo not given)
- inhibition (INH) [1]: 100%
- inhibition (INH) [2]: 0%
- inhibition (INH) [3]: 0%
- inhibition (INH) [4]: 100%
- inhibition (INH) [5]: 32.71%
- inhibition (INH) [6]: 0%
- inhibition (INH) [7]: 0%
- inhibition (INH) [8]: 100%
- inhibition (INH) [9]: 80.94%
- inhibition (INH) [10]: 62.46%
- inhibition (INH) [11]: 14.37%
- inhibition (INH) [12]: 76.44%
- inhibition (INH) [13]: 26.41%
- inhibition (INH) [14]: 50.39%
- inhibition (INH) [15]: 0%
- inhibition (INH) [16]: 23.37%
- inhibition (INH) [17]: 93.75%
- inhibition (INH) [18]: 62.46%
- inhibition (INH) [19]: 100%
- Activity [20]: Active
- inhibition (INH) [21]: 20.12%
- inhibition (INH) [22]: 100%
- inhibition (INH) [23]: 49.73%
- MIC [24]: 0.025 µg/mL (≈ 0.0855 µM)
- inhibition (INH) [25]: 61.83%
- inhibition (INH) [26]: 81.13%
- inhibition (INH) [27]: 97.52%
- inhibition (INH) [28]: 38.16%
- inhibition (INH) [29]: 54.95%
- MIC [30]: 0.025 µg/mL (≈ 0.0855 µM)
- inhibition (INH) [31]: 91.05%
- inhibition (INH) [32]: 12.35%
- inhibition (INH) [33]: 0%
- inhibition (INH) [34]: 36.14%
- inhibition (INH) [35]: 88.33%
- inhibition (INH) [36]: 6.18%
- inhibition (INH) [37]: 38.22%
- inhibition (INH) [38]: 31.92%
- MIC [39]: 0.025 µg/mL (≈ 0.0855 µM)
- inhibition (INH) [40]: 50%
- inhibition (INH) [41]: 0%
- inhibition (INH) [42]: 4.18%
- inhibition (INH) [43]: 51.46%
- inhibition (INH) [44]: 100%
- inhibition (INH) [45]: 0%

— ChEMBL document CHEMBL1152173, “Synthesis and in vitro evaluation of the antifungal activities of dihydropyrimidinones” (2008)
